SENP8 block-1: blocks the human protease SENP8 | actives 1.2% (n = 330,000) | Q96LD8 | purified SENP8, Z-RLRGG-aminoluciferin cleavage, luminescence | inhibition, % at 10 µM; in the data active = inhibition above about 50%
Target sequence (Q96LD8 whole entry, looked up): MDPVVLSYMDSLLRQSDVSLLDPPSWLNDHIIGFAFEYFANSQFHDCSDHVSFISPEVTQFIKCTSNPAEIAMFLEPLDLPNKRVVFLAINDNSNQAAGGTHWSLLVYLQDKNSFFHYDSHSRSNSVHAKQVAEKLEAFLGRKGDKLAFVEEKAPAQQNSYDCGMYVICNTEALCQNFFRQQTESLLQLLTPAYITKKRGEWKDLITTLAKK
SENP7 inh: blocks the human protease SENP7; recombinant SENP7, Z-RLRGG-aminoluciferin luminescence, 40 min; inhibition, % at 5 µM; actives 1.5% (n = 330,000);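 active = inhibition above about 50% at the single test dose, limit read from the data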;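 also: plate controls were DMSO with enzyme for no effect and no enzyme buffer wells for full effect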
SENP1 inh: SENP1 (human) catalytic domain inhibition | actives 0.21% (n = 360,000) | AID 624204 | recombinant SENP1 catalytic domain, CyPet-SUMO1-YPet FRET cleavage | inhibition, % at 10 µM;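 active = inhibition at least 30% at 10 µM, raw YFP signal under a set limit, fluorescence ratio 0.5 to 1.5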;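 also: 0% = enzyme with DMSO and 100% = no enzyme wells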
Target sequence (Q9P0U3 419-644 limits assumed): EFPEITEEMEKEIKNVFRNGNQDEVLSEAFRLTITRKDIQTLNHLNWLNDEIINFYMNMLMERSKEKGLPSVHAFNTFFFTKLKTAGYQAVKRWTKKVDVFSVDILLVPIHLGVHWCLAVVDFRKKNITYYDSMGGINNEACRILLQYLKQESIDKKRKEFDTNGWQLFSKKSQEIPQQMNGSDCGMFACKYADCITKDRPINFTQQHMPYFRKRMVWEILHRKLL
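Test system: hSENP1 catalytic domain, recombinant; Amount: 20 pM final SENP1 enzyme; Medium: Tris pH 8 buffer plus EDTA, NaCl, BME, BSA, NP40, catalase; Schedule: 50 min enzyme reaction, room temperature, light-protected; Technique: FRET fluorescence in CFP and YFP emission channels; Controls: no-enzyme wells low, DMSO-plus-enzyme wells high control.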
SENP8 block-2: blocks human SENP8 cleavage of Nedd8 substrate. recombinant SENP8, Nedd8 substrate fluorescence. inhibition, % at 20 µM. actives 0.64% (n = 360,000); in the data active = inhibition mostly above about 40%, no sharp cut-off; inactive = mostly below about 27%
Platelet DG rel: modulates dense granule release in human platelets | human platelet-rich plasma, SFLLRN dense granule ATP release, luminescence | inhibition, %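 (compounds screened at 7.5 µM in platelet-rich plasma)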 | actives 0.22% (n = 300,000) | AID 1663;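 active = mean replicate score, as percent of positive control, at or above 50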
SENP6 block: SENP6 protease inhibition | Recombinant SENP6 catalytic domain, aminoluciferin luminescence | Q9GZR1 | actives 1.8% (n = 330,000) | AID 2599 | inhibition, % at 10 µM;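 active = inhibition above about 50% at the single tested dose, limit read from the data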;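 also: plate controls were DMSO wells with enzyme for no effect and DMSO wells lacking enzyme for full effect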
SENP8 confirm: human SENP8 inhibition, confirmed; inhibition, % at 12.5 µM; AID 488912; shares compounds with SENP7 inh; actives 40% (n = 6,200); Recombinant SENP8, Z-RLRGG-aminoluciferin luminescence, 60 min;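 active = mean inhibition across replicates above about 50%, limit read from the data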
SENP6 conf: human SENP6 inhibition, confirmed; inhibition, % at 12.5 µM; shares compounds with SENP7 inh; recombinant SENP6, Z-RLRGG-aminoluciferin luminescence; actives 58% (n = 6,200)
SENP7 confirm: confirmation of human SENP7 protease inhibitors; actives 69% (n = 6,200); shares compounds with SENP7 inh; recombinant SENP7, Z-RLRGG-aminoluciferin luminescence, 40 min; inhibition, % at 12.5 µM
Casp3 select: inhibits human caspase-3 in SENP selectivity test. shares compounds with SENP7 inh. purified caspase-3, Z-DEVD-aminoluciferin luminescence, 60 min. inhibition, % at 12.5 µM. actives 60% (n = 6,200);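 active = mean inhibition above about 50%, limit read from the data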;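 also: plate controls were enzyme with DMSO for no effect and wells without caspase-3 for full effect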
Target sequence (P42574 28-227 limits assumed): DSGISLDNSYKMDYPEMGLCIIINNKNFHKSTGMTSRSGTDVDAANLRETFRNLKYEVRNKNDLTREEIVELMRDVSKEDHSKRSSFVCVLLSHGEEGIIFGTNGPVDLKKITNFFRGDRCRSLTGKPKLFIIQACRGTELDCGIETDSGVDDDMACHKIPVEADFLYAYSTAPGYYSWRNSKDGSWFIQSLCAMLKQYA
Luc interf: luminescence interference (SENP counter-screen) | shares compounds with SENP7 inh | Pre-incubated SENP8/Z-RLRGG-aminoluciferin, luciferase luminescence interference | inhibition, % at 12.5 µM | actives 39% (n = 6,200) | AID 488919;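 active = mean inhibition above about 50% when retested at one dose, limit read from the data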;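 also: plate controls were DMSO wells with completed reaction for no effect and substrate without enzyme for full effect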
Starred values were filed as active, the others as inactive. The list is not random: actives were taken first. Their share in the collection is about 2.6%.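 The calls were made as follows, unless noted: active = mean inhibition above about 50% in the one-dose retest (limit read from the data); inactive = the rest.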

CCC(=O)Nc1ccc(NC(=S)NC(=O)c2cc3ccccc3o2)cc1 was read as SENP8 block-1 4.0, SENP7 inh 3.0, SENP1 inh -0.6, SENP8 block-2 14.4, Platelet DG rel 35.7 and SENP6 block -5.7.
`Cc1ccc(C(=O)O/N=C(\N)c2ccccn2)c(C)c1` gave SENP8 block-1 95.2*, SENP7 inh 101.8*, SENP1 inh 3.1, SENP8 block-2 4.6, Platelet DG rel 46.5, SENP6 block 98.8*, SENP8 confirm 99.6*, SENP6 conf 100.6*, SENP7 confirm 103.5*, Casp3 select 99.1* and Luc interf 98.7*.
`COc1cc(/C=C(/C#N)c2nc3ccccc3c(=O)[nH]2)ccc1O` gave SENP8 block-1 83.7*, SENP7 inh 86.7*, SENP1 inh -27.8, SENP8 block-2 -16.4, Platelet DG rel 6.3, SENP6 block 93.7*, SENP8 confirm 13.3, SENP6 conf 21.7, SENP7 confirm 23.6, Casp3 select 61.8* and Luc interf 10.9.
Screening CC(C)Cn1cnc2c(SCCc3ccccc3)nc(N)nc21 returned SENP1 inh 0.7 and SENP8 block-2 -232.8.
Screening CC1CN(C(=O)CSc2nnc(NC(=O)NC(C)(C)C)s2)CC(C)O1 (stereo not drawn) returned SENP8 block-1 1.5, SENP7 inh -4.6, SENP1 inh 2.2, SENP8 block-2 1.7, Platelet DG rel -2.1 and SENP6 block 3.9.
`Cn1cccc1/C=C1\CCc2ccccc2C1=O` gave SENP8 block-1 95.4*, SENP7 inh 42.6, SENP1 inh -96.7, SENP8 block-2 -11.6, Platelet DG rel 67.2*, SENP6 block 100.2*, SENP8 confirm 97.5*, SENP6 conf 98.3*, SENP7 confirm 101.6*, Casp3 select 96.8* and Luc interf 96.0*.
Screening O=C(c1ccc2c3n(nc2c1)-c1ccc(Cl)cc1CO3)N1CCOCC1 returned SENP8 block-1 3.8, SENP7 inh -9.5, SENP1 inh 0.2, SENP8 block-2 -23.4, Platelet DG rel 10.4 and SENP6 block 11.7.
C=CCn1c(/N=C/c2ccc(OC)cc2)nc2ccccc21 was read as SENP8 block-1 -3.7, SENP7 inh -6.3, SENP1 inh 0.5, SENP8 block-2 23.7, Platelet DG rel -1.0 and SENP6 block 34.5.
For COc1ccc(NC(=O)c2cnn(-c3ccccc3)c2C)cc1OC the results were SENP8 block-1 29.3, SENP7 inh 40.7, SENP1 inh -2.5, SENP8 block-2 14.4, Platelet DG rel 4.6, SENP6 block 52.1*, SENP8 confirm 25.3, SENP6 conf 24.8, SENP7 confirm 64.1*, Casp3 select 63.3* and Luc interf 46.2.
Screening Cc1nc(/N=C\c2ccc(N(C)C)cc2)sc1C returned SENP8 block-1 60.5*, SENP7 inh 10.5, SENP1 inh 0.7, SENP8 block-2 -0.5, Platelet DG rel -1.1, SENP6 block 2.5, SENP8 confirm -23.9, SENP6 conf -13.9, SENP7 confirm -7.6, Casp3 select -9.2 and Luc interf -4.7.
`Cc1cccc(C(=O)Nc2ccc3ccccc3c2)c1` gave SENP8 block-1 73.4*, SENP7 inh 74.9*, SENP1 inh 0.9, SENP8 block-2 6.6, Platelet DG rel -6.8, SENP6 block 83.0*, SENP8 confirm 74.0*, SENP6 conf 75.9*, SENP7 confirm 93.9*, Casp3 select 57.9* and Luc interf 29.9.
For CCOc1cc(C)c(Cl)cc1S(=O)(=O)N(CC)CC the results were SENP8 block-1 62.7*, SENP7 inh -5.1, SENP1 inh 1.0, SENP8 block-2 15.0, Platelet DG rel 3.2, SENP6 block 2.8, SENP8 confirm 4.3, SENP6 conf 9.7, SENP7 confirm 10.6, Casp3 select 2.6 and Luc interf 4.5.
For COc1ccc(/C=C2\SC(=S)N(CCC(=O)Nc3cccc(C(=O)O)c3)C2=O)cc1 the results were SENP8 block-1 53.2*, SENP7 inh 6.3, SENP1 inh -22.8, SENP8 block-2 25.2, Platelet DG rel -5.5, SENP6 block 61.9*, SENP8 confirm 35.3, SENP6 conf 32.7, SENP7 confirm 21.3, Casp3 select 21.4 and Luc interf 14.7.
For CN=c1scc(-c2ccc(F)cc2)n1/N=C/c1ccc(O)c(O)c1 the results were SENP8 block-1 46.4, SENP7 inh 11.7, SENP1 inh -9.6, SENP8 block-2 -31.0, SENP6 block 61.8*, SENP8 confirm 74.7*, SENP6 conf 71.8*, SENP7 confirm 85.8*, Casp3 select 39.1 and Luc interf 60.2*.
COc1ccc(/C=N/Nc2ccccn2)cc1O was read as SENP8 block-1 12.4, SENP7 inh 33.1, SENP1 inh 2.0, SENP8 block-2 10.7, Platelet DG rel 80.1*, SENP6 block 57.3*, SENP8 confirm 42.2, SENP6 conf 35.7, SENP7 confirm 77.3*, Casp3 select 71.9* and Luc interf 64.0*.
For O=C(O)c1ccc(/C=C/C(=O)c2ccc3c(c2)OCCCO3)cc1 the results were SENP8 block-1 21.4, SENP7 inh 42.6, SENP1 inh 0.4, SENP8 block-2 14.4, Platelet DG rel 18.7, SENP6 block 59.7*, SENP8 confirm 70.4*, SENP6 conf 57.0*, SENP7 confirm 74.2*, Casp3 select 1.6 and Luc interf 77.7*.
`Nc1cccc2cnccc12` gave SENP8 block-1 89.3*, SENP7 inh -13.5, SENP1 inh 0.4, SENP8 block-2 -21.8, SENP6 block 90.9*, SENP8 confirm -25.5, SENP6 conf 18.8, SENP7 confirm 6.2, Casp3 select -4.6 and Luc interf -5.9.
`O=C(Nc1cccnc1)c1cc(-c2cccc(Cl)c2)on1` gave SENP8 block-1 5.2, SENP7 inh 15.2, SENP1 inh 1.9, SENP8 block-2 5.4, Platelet DG rel -25.0 and SENP6 block -1.2.
